For six compounds, Iron excretion results are on record in ChEMBL document CHEMBL1125555, “Structural alterations in desferrioxamine compatible with iron clearance in animals” (1992).

The structures appear in SMILES notation.

What all share (format): functional
Assay [1] concerns Rattus norvegicus. Briefly: Effect on 24-hcumulative iron excretion in the urine of non-iron-overloaded bileduct-cannulated rats at a concentration of 150 umol/kg after subcutaneous administration. In outline: (§1)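 Drugs given subcutaneously in Cremophor RH-40/water (40:60) to non-iron-overloaded, bile duct-cannulated rats. Rats were fasted 24 h before dosing, and the fast continued through the experiment. Bile and urine iron were collected over 24 h and reported as induced iron (mg/kg rat) with fractions in bile and urine. Efficiency is the percentage of the theoretical total (8.37 mg/kg). n = 2–6 per group.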

Assay [2] relates to Rattus norvegicus. The assay is described as follows: Effect on 24-h cumulative iron excretion in the urine of non-iron-overloaded bileduct-cannulated rats at a concentration of 150 umol/kg after subcutaneous administration. In a few lines: as §1
For assay [3], the system named is Rattus norvegicus. Briefly: Effect on 24-h cumulative iron excretion in the bile of non-iron-overloaded bileduct-cannulated rats at a concentration of 150 umol/kg after subcutaneous administration. In outline: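 Drugs given subcutaneously in Cremophor RH-40/water (40:60) to non-iron-overloaded, bile duct-cannulated rats. Rats were fasted 24 h before dosing, and the fast continued through the experiment. Bile and urine iron were collected over 24 h and reported as induced iron (mg/kg rat) with fractions in bile and urine.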

In assay [4] the test system is Rattus norvegicus. Briefly: Effect on 24-hcumulative iron excretion in the urine of non-iron-overloaded bileduct-cannulated rats at a concentration of 450 umol/kg after subcutaneous administration. In a few lines:
as §1

For assay [5], the system named is Rattus norvegicus. The assay is described as follows: Effect on 24-h cumulative iron excretion in the urine of non-iron-overloaded bileduct-cannulated rats at a concentration of 450 umol/kg after subcutaneous administration. In outline: as §1

For `CCCCCCCCCC(=O)N(O)CCCCC(=O)N(O)CCCCC(=O)N(O)CCCCCN.Cl`, the Iron excretion turned out to be 0.017 mg/kg in the assay with Rattus norvegicus [1] and 9.2% in the assay on Rattus norvegicus [2].

With `CC(=O)N(O)CCCCCCCC(=O)N(O)CCCCCCCC(=O)N(O)CCCCCN.Cl`, the Iron excretion in the assay on Rattus norvegicus [1] came out at 0 mg/kg; with Rattus norvegicus [2], 0%.

For the compound `CC(=O)N(O)CCCCCNC(=O)CCC(=O)N(O)CCCCCNC(=O)CCC(=O)N(O)CCCCCN` [DEFEROXAMINE], the Iron excretion with Rattus norvegicus [1] was found to be 0.059 mg/kg; in the assay on Rattus norvegicus [2] it was 25.4%; in the assay with Rattus norvegicus [3], 74.6%.

Regarding `CC(=O)N(O)CCCCCN`, the Iron excretion is -0.001 mg/kg with Rattus norvegicus [4] and 0% with Rattus norvegicus [5].

With `NCCCCCN(O)C(=O)CCC(=O)O`, the Iron excretion in the assay on Rattus norvegicus [4] was -0.003 mg/kg; in the assay with Rattus norvegicus [5], 0%.

As to `CC(=O)N(O)CCCCC(=O)N(O)CCCCC(=O)N(O)CCCCCN.Cl`, the Iron excretion with Rattus norvegicus [1] came out at 0.021 mg/kg; with Rattus norvegicus [2], 9.4%.
